Screens (PubChem)
IDH1 mut inh: blocks human IDH1 R132H reductase activity | O75874 | diaphorase/resazurin fluorescence, 60 min | 70,000 compounds, 0.18% hits | inhibition, % at 10 µM; in the data active = inhibition above about 34%; inconclusive = no clear call, values can overlap the other calls; inactive = below about 11%
T cruzi growth-1: T. cruzi proliferation inhibition; T. cruzi beta-gal in NIH3T3, GalScreen luminescence, 90 h; inhibition, % at 8.34 µM; 77,000 compounds, 5.9% hits; AID 624255;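 active = mean inhibition above about 93%, with at least 55% of replicates each passing it, limit read from the data, passing the limit was not always enough; inconclusive = only one of those two conditions holds; inactive = neither condition holds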
GASC1 inh: blocks human GASC-1 (KDM4C) demethylase activity. AID 720574. inhibition, % at 12.5 µM. GST-KDM4C 2-372, H3K9me3 peptide, LANCE TR-FRET. 96,000 compounds, 0.15% hits. Q9H3R0;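 active = mean replicate inhibition above about 25%, with at least 55% of replicates also reaching it, limit read from the data, passing the limit was not always enough; inconclusive = only one of those two conditions met; inactive = neither condition met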
Target sequence (Q9H3R0 2-372 limits assumed): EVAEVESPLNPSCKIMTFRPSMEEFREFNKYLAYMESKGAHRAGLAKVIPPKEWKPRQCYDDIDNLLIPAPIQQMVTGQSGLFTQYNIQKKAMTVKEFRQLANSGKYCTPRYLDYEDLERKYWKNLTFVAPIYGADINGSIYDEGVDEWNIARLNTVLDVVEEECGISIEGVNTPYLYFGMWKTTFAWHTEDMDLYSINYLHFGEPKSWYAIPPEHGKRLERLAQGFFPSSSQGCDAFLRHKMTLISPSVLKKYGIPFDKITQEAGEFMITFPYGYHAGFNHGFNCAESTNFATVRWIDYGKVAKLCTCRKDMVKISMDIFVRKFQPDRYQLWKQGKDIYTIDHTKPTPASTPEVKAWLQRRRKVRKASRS
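Test system: N-terminal GST-fused human GASC-1 (KDM4C) fragment, residues 2-372; quantity: GASC-1 enzyme at 10 nM final in reaction; dosing: single dose; schedule: 30 min demethylation and 1 h detection at room temperature; signal: LANCE TR-FRET, excitation 340 nm, emissions 618 and 671 nm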
Pf Dd2 inh: P. falciparum Dd2 growth inhibition; SYBR Green, 72 h; active compounds read low; activity change, % at 10 µM; 94,000 compounds, 2.3% hits; in the data active = activity change below about -80%; inconclusive = no clear call, values can overlap the other calls
T cruzi growth-2: blocks T. cruzi growth in NIH3T3 host cells. shares compounds with T cruzi growth-1. T. cruzi beta-gal in NIH3T3, GalScreen luminescence, 90 h. inhibition, % at 8.35 µM. 5,600 compounds, 72% hits. AID 651739;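 active = mean replicate inhibition above about 95% and at least 55% of replicates individually reaching it, limit read from the data; inconclusive = only one of the two criteria is met; inactive = neither criterion is met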
T cruzi growth-3: inhibitors of T. cruzi proliferation | inhibition, % at 2.09 µM | 5,600 compounds, 21% hits | T. cruzi beta-gal in NIH3T3, GalScreen luminescence, 90 h | shares compounds with T cruzi growth-1 | AID 651740;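 active = mean inhibition above about 95%, with at least 55% of replicates also reaching it, limit read from the data; inconclusive = meets just one of the two conditions; inactive = meets neither condition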
NIH3T3 tox: kills mouse NIH/3T3 fibroblasts; shares compounds with T cruzi growth-1; NIH/3T3 viability, CellTiter-Glo ATP luminescence, 90 h; cytotoxicity (signal decrease), % at 8.35 µM; 5,600 compounds, 14% hits; AID 651742;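 active = mean signal decrease across replicates above about 35% based on untreated-well scatter, with enough replicates individually passing, limit read from the data; inconclusive = no rule stated though some were filed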
NIH3T3 tox 2: NIH/3T3 (mouse) viability loss; NIH/3T3 viability, CellTiter-Glo ATP luminescence, 90 h; inhibition, % at 24.9 µM; shares compounds with T cruzi growth-1; 5,600 compounds, 56% hits;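 active = mean loss of cell viability signal at or above a set limit, and enough replicates individually reaching it; inconclusive = meets only the mean limit or only the replicate share; inactive = meets neither condition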
Numbers stand for hits. Hits are enriched below; roughly 5.8% of the tested compounds scored in any of these assays.

What do the screens show for `C[C@@H]1CN([C@@H](C)CO)C(=O)Cc2cc(NC(=O)CCCCCC(=O)Nc3ccccc3N)ccc2O[C@H]1CN(C)S(=O)(=O)c1ccc(Cl)cc1`?
IDH1 mut inh: inactive; T cruzi growth-1: inactive; GASC1 inh: inactive; Pf Dd2 inh: inactive

What do the screens show for `COc1ccc(CN(C)C[C@@H]2Oc3c(NS(=O)(=O)c4ccccc4)cccc3C(=O)N([C@H](C)CO)C[C@H]2C)cc1`?
IDH1 mut inh: inactive; T cruzi growth-1: inactive; GASC1 inh: inactive; Pf Dd2 inh: inactive

Results for C[C@H]1CN([C@@H](C)CO)C(=O)c2cc(NC(=O)C3CCCCC3)ccc2O[C@H]1CN(C)S(=O)(=O)c1ccc(F)cc1 ?
IDH1 mut inh: inactive; T cruzi growth-1: inactive; GASC1 inh: inactive; Pf Dd2 inh: inactive

Results for Cc1cccc(-c2ccc([C@H]3[C@@H](CO)N4CCCCN(Cc5cncnc5)C[C@@H]34)cc2)c1 ?
T cruzi growth-1: 105.7; GASC1 inh: inactive; Pf Dd2 inh: inactive; T cruzi growth-2: 95.2; T cruzi growth-3: inactive; NIH3T3 tox: 36.8; NIH3T3 tox 2: 102.2

Results for CO[C@@H]1CN(C)C(=O)c2ccc(NC(=O)Nc3cccc(Cl)c3)cc2OC[C@H](C)NC[C@@H]1C ?
IDH1 mut inh: inactive; T cruzi growth-1: inactive; GASC1 inh: inactive; Pf Dd2 inh: inactive

What do the screens show for `COCCNC(=O)C[C@H]1CC[C@@H]2[C@H](COc3ccc(NC(C)=O)cc3C(=O)N2C)O1`?
T cruzi growth-1: 101.1; GASC1 inh: inactive; Pf Dd2 inh: inactive; T cruzi growth-2: inactive; T cruzi growth-3: inactive; NIH3T3 tox: inactive; NIH3T3 tox 2: inactive

How did C[C@@H]1CN([C@@H](C)CO)C(=O)c2cc(NS(C)(=O)=O)ccc2O[C@@H](C)CCCCO[C@@H]1CN(C)Cc1ccc(C(=O)O)cc1 do in these assays?
T cruzi growth-1: inactive; GASC1 inh: inactive; Pf Dd2 inh: inactive

What do the screens show for `C[C@H]1CCCCO[C@H](CN(C)C(=O)Nc2cccc3ccccc23)[C@@H](C)CN([C@@H](C)CO)C(=O)c2cc(NS(=O)(=O)c3ccc(Cl)cc3)ccc2O1`?
T cruzi growth-1: inconclusive; GASC1 inh: inactive; Pf Dd2 inh: inactive; T cruzi growth-2: 97; T cruzi growth-3: 119; NIH3T3 tox: inactive; NIH3T3 tox 2: inactive

What do the screens show for `COc1ccc(NC(=O)N(C)C[C@H]2Oc3c(NC(=O)CCCCCC(=O)Nc4ccccc4N)cccc3C(=O)N([C@@H](C)CO)C[C@@H]2C)cc1`?
GASC1 inh: inactive; Pf Dd2 inh: inactive

What do the screens show for `COc1ccc(-c2ccc([C@H]3[C@H](C#N)N(C(=O)NC4CCCC4)[C@H]3CO)cc2)cc1`?
T cruzi growth-1: inconclusive; Pf Dd2 inh: inactive; T cruzi growth-2: inactive; T cruzi growth-3: inactive; NIH3T3 tox: inactive; NIH3T3 tox 2: inactive

What do the screens show for `CC(C)NC(=O)N(C)C[C@H]1Oc2cc(-c3ccncc3)ccc2S(=O)(=O)N([C@H](C)CO)C[C@H]1C`?
IDH1 mut inh: inactive; T cruzi growth-1: 108.9; GASC1 inh: inactive; Pf Dd2 inh: inactive; T cruzi growth-2: inactive; T cruzi growth-3: inactive; NIH3T3 tox: inactive; NIH3T3 tox 2: 31.6

What do the screens show for `C[C@H]1CN([C@@H](C)CO)C(=O)c2cc(C#CCc3ccccc3)cnc2O[C@@H]1CN(C)Cc1cccc(F)c1`?
IDH1 mut inh: inactive; T cruzi growth-1: inconclusive; GASC1 inh: inactive; Pf Dd2 inh: inactive; T cruzi growth-2: inactive; T cruzi growth-3: inactive; NIH3T3 tox: inactive; NIH3T3 tox 2: 104

How did C[C@@H]1CN([C@@H](C)CO)C(=O)c2cc(NC(=O)Cc3ccccc3)ccc2O[C@H]1CN(C)Cc1ccc(Oc2ccccc2)cc1 do in these assays?
T cruzi growth-1: inactive; GASC1 inh: inactive; Pf Dd2 inh: inactive

How did COc1ccc2c3c([nH]c2c1)[C@@H](CO)N(Cc1ccc(F)cc1)CC31CCN(C(C)=O)CC1 do in these assays?
Pf Dd2 inh: inactive

Results for Cc1ccc(-c2ccc3c(c2)O[C@@H](CN(C)C(=O)C2CCCCC2)[C@H](C)CN([C@H](C)CO)S3(=O)=O)cc1 ?
T cruzi growth-1: 112; GASC1 inh: inactive; Pf Dd2 inh: inactive; T cruzi growth-2: 101; T cruzi growth-3: inactive; NIH3T3 tox: inactive; NIH3T3 tox 2: 107

What do the screens show for `COc1ccc(NC(=O)N[C@@H]2CC[C@@H](CCNC(=O)CN3CCOCC3)O[C@@H]2CO)cc1`?
IDH1 mut inh: inactive; T cruzi growth-1: inactive; GASC1 inh: inactive; Pf Dd2 inh: inactive

How did C[C@@H]1CCCCO[C@H](CN(C)C(=O)Nc2ccc(F)cc2)[C@H](C)CN([C@@H](C)CO)C(=O)c2cc(NC(=O)Nc3ccc(C(F)(F)F)cc3)ccc2O1 do in these assays?
IDH1 mut inh: inactive; T cruzi growth-1: 97; GASC1 inh: inactive; Pf Dd2 inh: inactive; T cruzi growth-2: 102; T cruzi growth-3: 115; NIH3T3 tox: inactive; NIH3T3 tox 2: inactive

How did C[C@@H]1CN([C@H](C)CO)C(=O)Cc2cc(NC(=O)C3CC3)ccc2O[C@@H]1CN(C)C(=O)NC1CCCCC1 do in these assays?
IDH1 mut inh: inactive; T cruzi growth-1: inactive; GASC1 inh: inactive; Pf Dd2 inh: inactive

What do the screens show for `C[C@@H]1CN([C@@H](C)CO)S(=O)(=O)c2ccc(/C=C/c3ccccc3)cc2O[C@H]1CN(C)C(=O)Nc1cccc(F)c1`?
IDH1 mut inh: inactive; T cruzi growth-1: 127.4; GASC1 inh: inactive; Pf Dd2 inh: inactive; T cruzi growth-2: 95.5; T cruzi growth-3: 97.2; NIH3T3 tox: 49.2; NIH3T3 tox 2: 80.2

How did COc1ccc(NS(=O)(=O)c2ccc3oc4ccccc4c3c2)cn1 do in these assays?
IDH1 mut inh: inactive

Results for COc1ccc(S(=O)(=O)N[C@H]2C=C[C@@H](CC(=O)N3CCC(Cc4ccccc4)CC3)O[C@H]2CO)cc1 ?
IDH1 mut inh: inactive; T cruzi growth-1: 110; GASC1 inh: inactive; Pf Dd2 inh: inactive; T cruzi growth-2: inactive; T cruzi growth-3: inactive; NIH3T3 tox: inactive; NIH3T3 tox 2: 70
